Data taken from ChEMBL document CHEMBL4229410, “Facile construction of fused benzimidazole-isoquinolinones that induce cell-cycle arrest and apoptosis in colorectal cancer cells” (Bioorg Med Chem, 2018).

Legend:
[1] = test system: SW-620; test: Growth inhibition of human SW620 cells by MTT assay; type: functional
In short: (§1)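 MTT viability assay: 3×10³ cells/well were pre-incubated for 24 h, then exposed to 0, 12.5, 25, 50, 100 or 200 μM for 12, 24, 48 or 72 h. MTT was added at 0.5 mg/mL final for 4 h, formazan dissolved in DMSO, and absorbance read at 570 nm. GI₅₀ was taken from growth-inhibition curves; mean ± SD of three independent experiments, each in sextuplicate.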

[2] = test system: HT-29; test: Growth inhibition of human HT-29 cells by MTT assay; type: functional; in short: as §1

Row | SMILES | GI50 [1] [µM] | GI50 [2] [µM]
1 | O=C(c1cccnc1)N(c1ccccc1Br)c1c2ccccc2c(=O)n2c1[nH]c1ccccc12 | 57.9 | 61.3
2 | CC(C)CN(C(=O)c1ccccc1C(=O)O)c1c2ccccc2c(=O)n2c1[nH]c1ccccc12 | 52.7 | 59.8
3 | O=C(Nc1c2ccccc2c(=O)n2c1[nH]c1ccccc12)c1ccccc1 | > 100 | > 100
4 | O=C(c1cccs1)N(c1c2ccccc2c(=O)n2c1[nH]c1ccccc12)C1CC1 | 47.6 | 51.3
5 | O=C(c1ccccc1)N(c1ccccc1)c1c2ccccc2c(=O)n2c1[nH]c1ccccc12 | > 100 | > 100
6 | O=C(c1ccccc1)N(Cc1ccccc1)c1c2ccccc2c(=O)n2c1[nH]c1ccccc12 | 69.7 | 74.3
7 | O=C(c1ccncc1)N(CCc1ccccc1)c1c2ccccc2c(=O)n2c1[nH]c1ccccc12 | 48.9 | 52.3
8 | O=C(c1ccco1)N(c1ccccc1Br)c1c2ccccc2c(=O)n2c1[nH]c1ccccc12 | 46 to 100 | 43.7 to 100
9 | CC(C)CN(C(=O)c1cccs1)c1c2ccccc2c(=O)n2c1[nH]c1ccccc12 | 44.1 | 49.5
10 | CC(=O)N(c1ccccc1Br)c1c2ccccc2c(=O)n2c1[nH]c1ccccc12 | 46.9 to 100 | 57.2 to 100
11 | CC(C)CN(C(=O)c1ccco1)c1c2ccccc2c(=O)n2c1[nH]c1ccccc12 | 53.5 | 52.8
